Results from ChEMBL document CHEMBL3272036, “Reactions of 2-acyloxyisobutyryl halides with nucleosides. Synthesis and biological evaluation of some 3"-acyl and 3',5'-diacyl derivatives of 1-beta-D-arabinofuranosylcytosine” (J Med Chem, 1976).
pEC50: −log10 of the molar value. Converted amounts (≈) assume the structure as drawn. The source made the active and inactive calls. The calls are words filed in the database; no cut-off is given here.

Assays:
L1210 [1] = assay: Antitumor activity against mouse L1210 cells allografted in ip dosed mouse administered as single dose relative to vehicle-treated control; format: functional
Method in brief: (§1)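 Leukemic L1210 cells were introduced into mice. Each compound was then given as a single intraperitoneal injection 24 h later. Activity is expressed as % increase in life span (ILS), with the count of 30-day survivors per group. Doses tested were 100, 200, 500 and 1000 mg/kg.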

HeLa = assay: Cytotoxicity against human HeLa cells after 48 hrs by Coulter counter analysis; format: functional; conditions: read-out: ED50 (the source's name)
L1210 [2] = assay: Antitumor activity against mouse L1210 cells allografted in BDF1 mouse assessed as increase in life span at 100 mg/kg, ip administered as single dose relative to vehicle-treated control; format: functional; conditions: route intraperitoneal
Method in brief: (§2)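 Single intraperitoneal injection given 24 h after the leukemic cells were introduced, at 100, 200, 500 or 1000 mg/kg. Read-out is % increase in life span (ILS), with the count of 30-day survivors per group recorded (group sizes 7–8 mice).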

L1210 [3] = assay: Antitumor activity against mouse L1210 cells allografted in BDF1 mouse assessed as survival at 1000 mg/kg, ip administered as single dose measured on day 30 relative to vehicle-treated control; format: functional, organism-based; parameters: dose 1000 mg/kg; method in brief: as §1
L1210 [4] = assay: Antitumor activity against mouse L1210 cells allografted in BDF1 mouse assessed as increase in life span at 200 mg/kg, ip administered as single dose relative to vehicle-treated control; format: functional; conditions: route intraperitoneal; method in brief: as §2
Vaccinia virus = assay: Antiviral activity against Vaccinia virus IHD infected in African green monkey BGM cells assessed as plaque reduction measured on day 5 by disk diffusion assay; format: functional; conditions: Orthopoxvirus vaccinia, 120 h, read-out: ED50 (the source's name)
L1210 [5] = assay: Antitumor activity against mouse L1210 cells allografted in BDF1 mouse assessed as survival at 100 mg/kg, ip administered as single dose measured on day 30 relative to vehicle-treated control; format: functional, organism-based; parameters: dose 100 mg/kg; method in brief: as §1
L1210 [6] = assay: Antitumor activity against mouse L1210 cells allografted in BDF1 mouse assessed as survival at 200 mg/kg, ip administered as single dose measured on day 30 relative to vehicle-treated control; format: functional, organism-based; parameters: dose 200 mg/kg; method in brief: as §1
L1210 [7] = assay: Chemotherapeutic index, ratio of ILSmax for antitumor activity against mouse L1210 cells allografted in BDF1 mouse to ILS30 for antitumor activity against mouse L1210 cells allografted in BDF1 mouse; format: functional
Method in brief: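 Dose-response curves were determined in L1210-bearing mice, each receiving a single ip injection 24 h after leukemic cell introduction. Chemotherapeutic index = the dose producing maximum % ILS divided by the dose giving 30% ILS.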

L1210 [8] = assay: Antitumor activity against mouse L1210 cells allografted in BDF1 mouse assessed as increase in life span at 500 mg/kg, ip administered as single dose relative to vehicle-treated control; format: functional; conditions: route intraperitoneal; method in brief: as §2
L1210 [9] = assay: Antitumor activity against mouse L1210 cells allografted in BDF1 mouse assessed as increase in life span at 1000 mg/kg, ip administered as single dose relative to vehicle-treated control; format: functional; conditions: route intraperitoneal; method in brief: as §2
L1210 [10] = assay: Antitumor activity against mouse L1210 cells allografted in BDF1 mouse assessed as survival at 500 mg/kg, ip administered as single dose measured on day 30 relative to vehicle-treated control; format: functional, organism-based; parameters: dose 500 mg/kg; method in brief: as §1
Herpesviridae sp. = assay: Antiviral activity against Herpes Simplex virus HF infected in African green monkey BGM cells assessed as plaque reduction measured on day 5 by disk diffusion assay; format: functional; conditions: 120 h, read-out: ED50 (the source's name)
L1210 [11] = assay: Antitumor activity against mouse L1210 cells allografted in BDF1 mouse assessed as survival at 50 mg/kg, ip administered as single dose measured on day 30 relative to vehicle-treated control; format: functional, organism-based; parameters: dose 50 mg/kg

Structure (SMILES) | ILS30 (L1210 [1]) [mg/kg] | ILSmax (L1210 [1]) [mg/kg] | EC50 (HeLa) [µg/mL] | ILS at 100 mg/kg (L1210 [2]) [%] | Activity (L1210 [3]) | ILS at 200 mg/kg (L1210 [4]) [%] | pEC50 (Vaccinia virus) | Activity (L1210 [5]) | Activity (L1210 [6]) | Ratio (L1210 [7]) | ILS at 500 mg/kg (L1210 [8]) [%] | ILS at 1000 mg/kg (L1210 [9]) [%] | Activity (L1210 [10]) | pEC50 (Herpesviridae sp.) | Activity (L1210 [11])
CCCCCCCCCCCCCCCC(=O)O[C@H]1[C@H](O)[C@H](n2ccc(N)nc2=O)O[C@@H]1CO | 1 | 200 | 0.24 (≈ 0.498 µM) | > 295 | inactive | > 295 | 6.85 | Active | Active | 200 | -20 | -19 | inactive | 6.17 | –
CCCCCCCCCCCCCCCC(=O)OC[C@H]1O[C@@H](n2ccc(N)nc2=O)[C@@H](O)[C@@H]1O | 2 | 150 | 0.08 (≈ 0.166 µM) | > 257 | – | > 224 | 6.52 | Active | – | 75 | -40 | – | inactive | 5.94 | –
CCCCCCCC/C=C/CCCCCCCC(=O)OC[C@H]1O[C@@H](n2ccc(N)nc2=O)[C@@H](O)[C@@H]1OC(=O)CCCCCCC/C=C/CCCCCCCC | – | – | 2.5 (≈ 3.24 µM) | 14 | – | > 253 | < 4.52 | – | – | – | – | – | – | < 4.52 | inactive
CCCCCCCC/C=C\CCCCCCCCCCCC(=O)O[C@H]1[C@H](O)[C@H](n2ccc(N)nc2=O)O[C@@H]1CO | – | – | 0.16 (≈ 0.284 µM) | > 280 | inactive | > 280 | 4.76 | Active | Active | – | -34 | – | inactive | < 4.52 | –
CCCCCCCCCC(=O)OC[C@H]1O[C@@H](n2ccc(N)nc2=O)[C@@H](O)[C@@H]1O | 20 | 500 | 0.1 (≈ 0.252 µM) | 59 | – | > 114 | 6.74 | inactive | – | 25 | > 122 | -45 | – | 6.07 | –
CCCCCC(=O)O[C@H]1[C@H](O)[C@H](n2ccc(N)nc2=O)O[C@@H]1CO | – | – | 0.05 (≈ 0.146 µM) | 5 | – | 21 | 6.32 | – | inactive | – | – | – | – | 5.82 | inactive
CCCCCCCCCC(=O)O[C@H]1[C@H](O)[C@H](n2ccc(N)nc2=O)O[C@@H]1CO | 5 | 150 | 0.09 (≈ 0.226 µM) | > 241 | inactive | > 224 | 7.00 | – | – | 30 | > 161 | -23 | – | 6.47 | –
CCCCCCCC(=O)O[C@H]1[C@H](O)[C@H](n2ccc(N)nc2=O)O[C@@H]1CO | – | – | 0.1 (≈ 0.271 µM) | 34 | inactive | 48 | 6.96 | inactive | inactive | – | 37 | 11 | inactive | 6.19 | –
CCCCCCCCCCCC(=O)O[C@H]1[C@H](O)[C@H](n2ccc(N)nc2=O)O[C@@H]1CO | – | – | 0.08 (≈ 0.188 µM) | > 258 | inactive | > 257 | 7.30 | – | – | – | – | -28 | – | 6.60 | Active
Nc1ccn([C@@H]2O[C@H](CO)[C@@H](O)[C@@H]2O)c(=O)n1 [CYTARABINE] | – | – | 0.05 (≈ 0.206 µM) | 8 | inactive | 7 | 7.15 | inactive | inactive | – | 16 | 34 | inactive | 6.80 | –
CCCCCCCCCCCCCCCCCCCCCC(=O)OC[C@H]1O[C@@H](n2ccc(N)nc2=O)[C@@H](O)[C@@H]1O | 1 | 500 | 0.04 (≈ 0.0707 µM) | > 228 | inactive | > 295 | 6.35 | – | Active | 500 | > 295 | 45 | Active | 4.92 | –
CCCCCCCC/C=C\CCCCCCCC(=O)OC[C@H]1O[C@@H](n2ccc(N)nc2=O)[C@@H](O)[C@@H]1OC(=O)CCCCCCC/C=C\CCCCCCCC.Cl | – | – | 1.1 | 70 | – | > 190 | 4.76 | – | – | – | – | – | – | < 4.52 | inactive
CCCCCCCCCCCCCCCCCCCCCC(=O)O[C@H]1[C@H](O)[C@H](n2ccc(N)nc2=O)O[C@@H]1CO | 2 | 2000 | 1.1 (≈ 1.94 µM) | > 200 | Active | > 215 | < 4.52 | – | – | 1000 | – | > 240 | – | < 4.52 | –
